Values after ≈ are worked out from the molar mass of the structure shown. Active and inactive are the calls of the source. The calls are words filed in the database; no cut-off is given here.
Experiments:
HepG2 [1] = experiment: Up-regulation of LDL receptor expression in human HepG2 cells at 100 nM by immunoblot analysis; format: functional, cell-based
In short: (§1)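 HepG2 cells exposed to compound, lysed in 125 mM Tris–HCl pH 8.0, 2 mM CaCl₂, 1% Triton X-100 with protease inhibitor cocktail, then centrifuged. LDL receptor detected by immunoblot with mouse monoclonal anti-LDL-R antibody (clone IgG-C7).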

[2] = target: T1, Sterol O-acyltransferase 1 (Rattus norvegicus, UniProt O70536); experiment: Inhibition of ACAT in rat macrophages assessed as incorporation of extracellular [3H]-oleic acid-BSA complex into the intracellular cholesteryl ester after 24 hrs; format: cell-based
T1 sequence (O70536 whole entry): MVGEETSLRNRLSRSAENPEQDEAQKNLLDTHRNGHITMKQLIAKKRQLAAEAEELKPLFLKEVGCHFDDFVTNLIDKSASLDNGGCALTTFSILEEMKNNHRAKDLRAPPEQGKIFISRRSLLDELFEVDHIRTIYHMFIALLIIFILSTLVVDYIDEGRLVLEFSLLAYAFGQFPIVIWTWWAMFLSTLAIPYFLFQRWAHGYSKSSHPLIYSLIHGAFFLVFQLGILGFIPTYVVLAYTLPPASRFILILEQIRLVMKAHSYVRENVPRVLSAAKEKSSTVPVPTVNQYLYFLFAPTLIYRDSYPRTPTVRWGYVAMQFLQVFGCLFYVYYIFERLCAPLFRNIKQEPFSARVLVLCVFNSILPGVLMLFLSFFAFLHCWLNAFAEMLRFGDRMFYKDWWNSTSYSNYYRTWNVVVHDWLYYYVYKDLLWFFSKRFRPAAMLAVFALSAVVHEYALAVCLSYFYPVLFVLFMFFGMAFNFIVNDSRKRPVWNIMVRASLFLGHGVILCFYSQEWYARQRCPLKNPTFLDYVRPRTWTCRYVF
In short: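 Cells seeded at 2 × 10⁶ cells/mL/well, incubated 24 h at 37 °C (humidified, 5% CO₂) in medium containing liposomes, ³H-oleic acid–BSA complex and a range of compound concentrations. Protein measured by Lowry method.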

[3] = Solubility at pH 7.4; format: physicochemical; conditions: buffer
HepG2 [4] = experiment: Up-regulation of LDL receptor expression in human HepG2 cells at 10 uM by immunoblot analysis; format: functional, cell-based; in short: as §1

Row | SMILES | Activity (HepG2 [1]) | IC50 [2] [nM] | solubility [3] [µg/mL] | Activity (HepG2 [4])
1 | COc1cccc(C2(CNC(=O)Nc3c(C(C)C)cc(N)cc3C(C)C)CCN(c3ccccc3O)CC2)c1 | inactive | – | – | –
2 | CC(C)c1cc(C(C)C)c(CC(=O)NS(=O)(=O)Oc2c(C(C)C)cccc2C(C)C)c(C(C)C)c1 [AVASIMIBE] | inactive | 479 | – | –
3 | CCCCOc1ccccc1N1CCC(CNC(=O)Nc2c(C(C)C)cc(N)cc2C(C)C)(c2cccc(OC)c2)CC1 | Active | 32 | 0.3 (≈ 0.511 µM) | –
4 | COc1cccc(C2(CNC(=O)Nc3c(C(C)C)cc(N)cc3C(C)C)CCN(c3ccccc3OC(F)(F)F)CC2)c1 | Active | 68 | – | –
5 | COc1cccc(C2(CNC(=O)Nc3c(C(C)C)cc(N)cc3C(C)C)CCN(c3ccccc3OCCCN)CC2)c1.Cl | Active | 195 | 32 | –
6 | COc1cccc(C2(CNC(=O)Nc3c(C(C)C)cc(N)cc3C(C)C)CCN(c3ccccc3OCCO)CC2)c1 | Active | 96 | – | –
7 | COc1ccccc1N1CCC(CNC(=O)Nc2c(C(C)C)cc(N)cc2C(C)C)(c2ccccc2)CC1 | inactive | 82 | – | –
8 | COc1cccc(C2(CNC(=O)Nc3c(C(C)C)cc(N)cc3C(C)C)CCN(c3ccccc3OCCCO)CC2)c1.Cl.Cl | Active | 18 | 22 | –
9 | CCCCn1c(=O)c(NC(=O)Nc2c(C(C)C)cc(N)cc2C(C)C)c(-c2cccc(OCCCO)c2)c2cccnc21 | Active | 31 | 10 (≈ 17.1 µM) | –
10 | COc1cccc(C2(CNC(=O)Nc3c(C(C)C)cc(N)cc3C(C)C)CCN(c3ccccc3OC(C)C)CC2)c1 | Active | 37 | – | –
11 | COc1ccccc1N1CCC(CNC(=O)Nc2c(C(C)C)cc(N)cc2C(C)C)(c2cccc(OCCCO)c2)CC1 | Active | 62 | – | –
12 | COc1cccc(C2(CNC(=O)Nc3c(C(C)C)cc(N)cc3C(C)C)CCN(c3ncccc3OCCCO)CC2)c1 | – | 4 | – | –
13 | COc1cccc(C2(CNC(=O)Nc3c(C(C)C)cc(N)cc3C(C)C)CCN(c3cccnc3)CC2)c1 | – | 466 | – | –
14 | COc1cccc(N2CCC(CNC(=O)Nc3c(C(C)C)cc(N)cc3C(C)C)(c3cccc(OC)c3)CC2)c1 | inactive | 48 | – | –
15 | COc1cccc(C2(CNC(=O)Nc3c(C(C)C)cc(N)cc3C(C)C)CCN(c3ccccc3)CC2)c1 | – | 40 | – | inactive
16 | COc1cccc(C2(CNC(=O)Nc3c(C(C)C)cc(N)cc3C(C)C)CCN(c3ccccc3OC)CC2)c1 | Active | 37 | – | –
17 | COc1cccc(C2(CNC(=O)Nc3c(C(C)C)cc(N)cc3C(C)C)CCN(c3ncccc3OC)CC2)c1 | – | 6 | – | –
18 | COc1cccc(C2(CNC(=O)Nc3c(C(C)C)cc(N)cc3C(C)C)CCN(c3ccccc3OCCCN(C)C)CC2)c1.Cl | – | 239 | > 250 | –
19 | COc1cccc(C2(CNC(=O)Nc3c(C(C)C)cc(N)cc3C(C)C)CCN(c3ccccn3)CC2)c1 | – | 32 | – | –
20 | COc1ccccc1N1CCC(CNC(=O)Nc2c(C(C)C)cc(N)cc2C(C)C)(c2cccc(O)c2)CC1 | inactive | 797 | – | –
21 | COc1ccc(N2CCC(CNC(=O)Nc3c(C(C)C)cc(N)cc3C(C)C)(c3cccc(OC)c3)CC2)cc1 | inactive | 142 | – | –
22 | COc1cccc(C2(CNC(=O)Nc3c(C(C)C)cc(N)cc3C(C)C)CCN(c3ccccc3OCC(F)(F)F)CC2)c1 | Active | 48 | – | –
23 | COc1cccc(C2(CNC(=O)Nc3c(C(C)C)cccc3C(C)C)CCN(c3ccccc3)CC2)c1 | – | – | – | inactive
24 | COc1cccc(C2(CNC(=O)Nc3c(C(C)C)cc(N)cc3C(C)C)CCN(c3ccncc3)CC2)c1 | – | > 1000 | – | –
